{"data": "Measured values gathered from unrelated publications", "target": "Mitogen-activated protein kinase kinase kinase 9 (MAP3K9, Homo sapiens, UniProt P80192)", "note": "Protocols differ between the studies behind these lines."}
{"Structure (SMILES)": "O=C(c1ccc(Nc2nccc(-c3cc4ccccc4s3)n2)cc1)N1CCC(N2CCCC2)CC1", "test": "binding, competition with immobilised ligand", "setting": "1 µM", "remaining binding [%]": 27}
{"Structure (SMILES)": "C[C@H]1CCN(c2nccc(-c3cnn4ncccc34)n2)C1", "test": "binding", "setting": "1 µM", "remaining binding [%]": 100}
{"Structure (SMILES)": "C[C@@H]1CN(c2ccc3ncc(-c4ccc5[nH]nc(C6CC6)c5c4)n3n2)C[C@H](C)O1", "test": "binding, competition with immobilised ligand", "setting": "0.5 µM", "remaining binding [%]": 100}
{"Structure (SMILES)": "O=C(NCCCN1CCOCC1)c1ccc(Nc2ncc(Cl)c(-c3ccc(Cl)s3)n2)cc1", "test": "binding, competition with immobilised ligand", "setting": "1 µM", "remaining binding [%]": 11}
{"Structure (SMILES)": "C[C@@]1(Cc2ccc(C#N)cc2)C(=O)N(c2cc(Cl)cc(Cl)c2)c2ncc(C(=O)NC3(c4nc(C5CCC5)no4)CC3)n21", "test": "cell-free assay, competition with immobilised ligand", "setting": "1 µM", "remaining binding [%]": 100}
{"Structure (SMILES)": "F[C@@H]1CCN(c2nccc(-c3cnn4ncccc34)n2)C1", "test": "binding", "setting": "1 µM", "remaining binding [%]": 78}
{"Structure (SMILES)": "CO[C@@H](C)c1c(Nc2ccc([C@@H](N(C)C(=O)C3CCS(=O)(=O)CC3)C(F)(F)F)cc2)cnc2cc(Cl)nn12", "test": "cell-free assay, competition with immobilised ligand", "setting": "1 µM", "remaining binding [%]": 81}
{"Structure (SMILES)": "CN(CCCC(F)(F)F)c1nccc(-c2cnn3ncccc23)n1", "test": "binding", "setting": "1 µM", "remaining binding [%]": 88}
{"Structure (SMILES)": "Nc1ncc2c(n1)-c1c([nH]c3ccc(C#CC4CC4)cc13)CCCC2", "test": "binding, competition with immobilised ligand", "setting": "1 µM", "remaining binding [%]": 100}
{"Structure (SMILES)": "C[C@@H](c1cccc(C#N)c1)n1cc(Cl)cc(C(N)=O)c1=N", "test": "cell-free assay, competition with immobilised ligand", "setting": "1 µM", "remaining binding [%]": 100}
{"Structure (SMILES)": "Cc1cnn2ncc(-c3ccnc(N(C)C)n3)c2c1", "test": "binding", "setting": "1 µM", "remaining binding [%]": 100}
{"Structure (SMILES)": "COc1cc(-c2cn(C3CCc4c(F)cccc4N(CC(F)(F)F)C3=O)nn2)ccc1-n1cnc(C)c1 (stereo not shown)", "test": "cell-free assay, competition with immobilised ligand", "setting": "1 µM", "remaining binding [%]": 100}
{"Structure (SMILES)": "CN(c1nccc(-c2cnn3ncccc23)n1)C1CC1", "test": "binding", "setting": "1 µM", "remaining binding [%]": 85}
{"Structure (SMILES)": "O=C(NCC1CCOCC1)c1n[nH]cc1NC(=O)c1c(F)cccc1F", "test": "binding, competition with immobilised ligand", "setting": "1 µM", "remaining binding [%]": 100}
{"Structure (SMILES)": "CN(C)c1nccc(-c2cnc3ncccn23)n1", "test": "binding", "setting": "1 µM", "remaining binding [%]": 65}
{"Structure (SMILES)": "C=CC(=O)N1CCC(C(=O)NCC(=O)N2CCN(c3nc(-c4cnc(N)nc4C(F)F)nc(N4CCOCC4)n3)CC2)CC1", "test": "binding, competition with immobilised ligand", "setting": "1 µM", "remaining binding [%]": 96}
{"Structure (SMILES)": "CCCCN(CCCC)C(=O)CN1C[C@@H](c2cc(OC)c3c(c2)OCO3)[C@H](C(=O)O)[C@H]1CC(C)(C)CCC", "test": "cell-free assay, competition with immobilised ligand", "setting": "1 µM", "remaining binding [%]": 98.8}
{"Structure (SMILES)": "O=C(NCCCN1CCOCC1)c1ccc(Nc2nccc(-c3cc4ccccc4s3)n2)cc1", "test": "binding, competition with immobilised ligand", "setting": "1 µM", "remaining binding [%]": 14}
{"Structure (SMILES)": "COc1ncc2cc3ccccc3nc2c1C#N", "test": "cell-free assay, competition with immobilised ligand", "setting": "5 µM", "remaining binding [%]": 97}
{"Structure (SMILES)": "CN([C@@H]1CCc2c(CC(=O)O)c3ccccc3n2C1)S(=O)(=O)c1ccc(F)cc1", "test": "cell-free assay, competition with immobilised ligand", "setting": "1 µM", "remaining binding [%]": 100}
{"Structure (SMILES)": "c1cnn2ncc(-c3ccnc(N4CCC45COC5)n3)c2c1", "test": "binding", "setting": "1 µM", "remaining binding [%]": 85}
{"Structure (SMILES)": "Cc1nccc(COC(=O)N2C[C@@H]3[C@@H](CNC(=O)c4ccc5[nH]nnc5c4)[C@@H]3C2)n1", "test": "cell-free assay, competition with immobilised ligand", "setting": "1 µM", "remaining binding [%]": 89}
{"Structure (SMILES)": "C[C@@H](c1ccc(-n2cnc3c(N)ncnc32)cc1)N1CCc2nn(C)c(Cc3ccccc3)c2C1=O", "test": "binding, competition with immobilised ligand", "setting": "0.1 µM", "remaining binding [%]": 95}
{"Structure (SMILES)": "Cc1cc(C)c(-n2ccn3nc(-c4cccnc4)cc23)cc1NC(=O)c1cc(C#N)cc(S(F)(F)(F)(F)F)c1", "test": "cell-free assay, competition with immobilised ligand", "setting": "0.1 µM", "remaining binding [%]": 79.5}
{"Structure (SMILES)": "COc1cnc(Nc2cccc(S(N)(=O)=O)c2)nc1N1CCN(c2ccccc2)C(=O)C1", "test": "binding, competition with immobilised ligand", "setting": "1 µM", "remaining binding [%]": 98}
